The values that follow come from ChEMBL document CHEMBL4270562, “Synthesis and evaluation of the cytotoxic activity of Furanaphthoquinones tethered to 1H-1,2,3-triazoles in Caco-2, Calu-3, MDA-MB231 cells” (Eur J Med Chem, 2018).

Series [1] is described as follows: Cytotoxicity against African green monkey Vero cells assessed as cell viability at 5 uM after 48 hrs by MTT assay relative to control. It counts as cell-based. Particulars: chlorocebus sabaeus, read-out: Activity. An outline of the steps: (§1)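 Single-concentration screen at 5 μM. Cells were seeded at 32,000/well and pre-incubated 24 h at 37 °C, 5% CO2, then treated 48 h in 10% FBS DMEM or RPMI containing 0.5% DMSO. MTT (2.5 mg/mL solution, 3 h), formazan dissolved in DMSO, absorbance at 570/690 nm. Viability expressed as % of untreated cells, mean ± SD.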
For orientation: Tetrazolium dyes change colour on reduction, which living cells bring about.

Series [2] relates to Caco-2. Description: Cytotoxicity against human Caco2 cells assessed as cell viability at 5 uM after 48 hrs by MTT assay relative to control. Particulars: Caco-2, 48 h, read-out: Activity. In kind it is functional. An outline of the steps:
as §1

The test system of another series is Calu-3. Description: Cytotoxicity against human Calu3 cells assessed as cell viability at 5 uM after 48 hrs by MTT assay relative to control. It counts as functional. The conditions noted are these: Calu-3, 48 h, read-out: Activity. Put shortly:
as §1

A further series relates to MDA-MB-231. Description: Cytotoxicity against human MDA-MB-231 cells assessed as cell viability at 5 uM after 48 hrs by MTT assay relative to control. In kind it is functional. The conditions noted are these: MDA-MB-231, 48 h, read-out: Activity. Put shortly: as §1
Series [3] in a line: Cytotoxicity against African green monkey Vero cells assessed as cell viability after 48 hrs by MTT assay relative to control. It counts as cell-based. Particulars: chlorocebus sabaeus. An outline of the steps: (§2)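 Cells seeded at 32,000/well, grown 24 h at 37 °C in 5% CO2, then exposed for 48 h to samples at 5 to 400 μM in 10% FBS DMEM or RPMI with 0.5% DMSO. Vehicle medium with 0.5% DMSO served as control. Viability was read by MTT reduction: MTT solution (2.5 mg/mL) in HBSS for 3 h, DMSO to dissolve formazan, absorbance at 570/690 nm. IC50 (tumour lines) and CC50 (Vero) were derived from survival relative to untreated cells, and SI was calculated from them.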

A further series concerns Platelet. Description: Inhibition of arachidonic acid-induced platelet aggregation in human platelet rich plasma at 100 uM preincubated for 2 mins followed by arachidonic acid addition and measured after 3 hrs by turbidimetric analysis. In kind it is cell-based. An outline of the steps:
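Fresh platelet-rich plasma pre-incubated 2 min at 37 °C with sample (100 μM) before arachidonic acid stimulation. Aggregation was followed turbidimetrically in a lumi-aggregometer. DMSO 1% was the negative control and acetylsalicylic acid 100 μM the positive control.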

Series [4] has as its system Caco-2. Description: Cytotoxicity against human Caco2 cells assessed as cell viability after 48 hrs by MTT assay relative to control. In kind it is functional, cell-based. The conditions noted are these: Caco-2, 48 h. An outline of the steps:
as §2

The nature of series [5]: Selectivity index, ratio of CC50 for African green monkey Vero cells to IC50 for human Caco2 cells. In kind it is toxicity. The conditions noted are these: Vero cells (CC50) and Caco2 cells (IC50). An outline of the steps:
as §2

The nature of series [6]: Effect on prothrombin time in human platelet poor plasma at 100 uM after 3 hrs. It counts as ADME, cell-free. Put shortly: (§3)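 Citrated platelet-poor plasma tested with sample at 100 μM, vehicle DMSO ≤1%. Clotting times (PT, aPTT) were measured on a coagulation analyzer. DMSO 1% was the negative control and rivaroxaban 100 μM the positive anticoagulant control.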
A short description of series [7]: Effect on activated thromboplastin time in human platelet poor plasma at 100 uM after 3 hrs. It counts as ADME, cell-free. Put shortly: as §3

Regarding `COc1ccc(-n2cc(C3CC4=C(O3)C(=O)c3ccccc3C4=O)nn2)cc1` (stereo not given), the viability at 48 h, 5 µM in series [1] was 64.8%. For the same compound, the values for the viability at 5 µM in the series with Caco-2 [2], in the series with Calu-3 and in the series with MDA-MB-231 were 81.8%, 125% and 99.6%, respectively.
As to `O=C1C2=C(OC(c3cn(-c4ccccc4)nn3)C2)C(=O)c2ccccc21` (stereo not given), the viability at 48 h, 5 µM in series [1] worked out at 76.2%. Further, the figures for the viability at 5 µM in the series with Caco-2 [2], in the series on Calu-3 and in the series on MDA-MB-231 were 88.3%, 113% and 109%, respectively.
The term CC50 denotes the concentration that lowers cell viability or growth by half. Usually IC50 stands for the concentration at which inhibition is half-maximal. Turning to `O=C1C(=O)c2ccccc2C2=C1CC(c1cn(-c3ccccc3)nn1)O2` (stereo not given), in [1], the viability at 48 h, 5 µM is 68%. Further, the viability at 5 µM came to 23.9% with Caco-2 [2], 110% with Calu-3 and 87.7% with MDA-MB-231. Besides, in series [3], the CC50 at 48 h stood at 28 µM. Also, the Activity result (with Platelet; in [6]; in series [7]) was “Non-Toxic” throughout. The IC50 in the series on Caco-2 [4] is 4.48 µM. Moreover, the selectivity ratio in [5] came to 6.25.
With `O=C1C2=C(OC(c3cn(-c4ccc(Cl)c(Cl)c4)nn3)C2)C(=O)c2ccccc21` (stereo not given), in series [1], the viability at 48 h, 5 µM was found to be 78.7%. Further, the viability at 5 µM with Caco-2 [2] came out at 83.9%; in the series with Calu-3, 111%; in the series with MDA-MB-231 it was 96.6%.
The matching figures for `Cc1ccc(-n2cc(C3CC4=C(O3)C(=O)c3ccccc3C4=O)nn2)cc1` (stereo not given): 74%, 88%, 112% and 95.3%.
On to `O=C1C2=C(OC(c3cn(-c4cc(Cl)ccc4Cl)nn3)C2)C(=O)c2ccccc21` (stereo not given), for which, in series [1], the viability at 48 h, 5 µM is 90.4%. The viability at 5 µM amounted to 85.8% in the series with Caco-2 [2], 139% in the series on Calu-3 and 104% with MDA-MB-231.
With `O=C1C(=O)c2ccccc2C2=C1CC(c1cn(-c3ccc(F)cc3)nn1)O2` (stereo not given), the viability at 48 h, 5 µM in series [1] worked out at 55.8%. The viability at 5 µM with Caco-2 [2] was 37.9%; in the series on Calu-3, 117%; in the series with MDA-MB-231, 41.5%.
The matching figures for `O=C1C(=O)c2ccccc2C2=C1CC(c1cn(-c3cc(Cl)ccc3Cl)nn1)O2` (stereo not given): 74.7%, 78.1%, 118% and 82.1%.
As to `O=C1C2=C(OC(c3cn(-c4ccc(F)cc4)nn3)C2)C(=O)c2ccccc21` (stereo not given), the viability at 48 h, 5 µM in series [1] was determined as 73%. Further, the viability at 5 µM in the series on Caco-2 [2] stood at 77.3%; in the series on Calu-3 it was 104%; in the series with MDA-MB-231 it was 97.9%.
Take `O=C1C(=O)c2ccccc2C2=C1CC(c1cn(-c3ccc(Cl)c(Cl)c3)nn1)O2` (stereo not given): in series [1], the viability at 48 h, 5 µM came to 81%. For the same compound, the figures for the viability at 5 µM with Caco-2 [2], with Calu-3 and in the series on MDA-MB-231 were 94.4%, 111% and 90.2%, respectively.
As for `O=C1C2=C(OC(c3cn(-c4ccc([N+](=O)[O-])cc4)nn3)C2)C(=O)c2ccccc21` (stereo not given), the viability at 48 h, 5 µM in series [1] is 63.6%. In addition, the results for the viability at 5 µM in the series on Caco-2 [2], with Calu-3 and in the series with MDA-MB-231 were 95.5%, 120% and 97.4%, respectively.
For `O=C1C(=O)c2ccccc2C2=C1CC(c1cn(-c3ccc([N+](=O)[O-])cc3)nn1)O2` (stereo not given), in series [1], the viability at 48 h, 5 µM is 88.7%. Also, the figures for the viability at 5 µM in the series with Caco-2 [2], in the series with Calu-3 and in the series on MDA-MB-231 were 86.9%, 133% and 99.2%, respectively.
Consider `O=C1C(=O)c2ccccc2C2=C1CC(c1cn(-c3ccc(Cl)cc3)nn1)O2` (stereo not given), for which, in series [1], the viability at 48 h, 5 µM worked out at 59.3%. Moreover, the figures for the viability at 5 µM with Caco-2 [2], in the series with Calu-3 and in the series on MDA-MB-231 were 46.4%, 122% and 46.5%, respectively.
For `O=C1C2=C(OC(c3cn(-c4ccc(Cl)cc4)nn3)C2)C(=O)c2ccccc21` (stereo not given), the viability at 48 h, 5 µM in series [1] came out at 78.1%. Moreover, the figures for the viability at 5 µM with Caco-2 [2], in the series on Calu-3 and with MDA-MB-231 were 82.1%, 134% and 103%, respectively.
Regarding `Cc1ccc(-n2cc(C3CC4=C(O3)c3ccccc3C(=O)C4=O)nn2)cc1` (stereo not given), the viability at 48 h, 5 µM in series [1] was 41.8%. The figures for the viability at 5 µM in the series with Caco-2 [2], in the series with Calu-3 and in the series on MDA-MB-231 were 33.3%, 111% and 90.7%, respectively.
As for `COc1ccc(-n2cc(C3CC4=C(O3)c3ccccc3C(=O)C4=O)nn2)cc1` (stereo not given), the viability at 48 h, 5 µM in [1] worked out at 34.1%. The viability at 5 µM in the series on Caco-2 [2] turned out to be 23%; in the series on Calu-3, 113%; in the series with MDA-MB-231 it was 41.1%.
